According to ChEMBL document CHEMBL4513216, “Probing the Open Global Health Chemical Diversity Library for Multistage-Active Starting Points for Next-Generation Antimalarials” (ACS Infect Dis, 2020):

Experiment: Toxicity liver stage against HepG2, at 10uM
Format: cell-based
Design: test concentration 10 uM, cell line HepG2-A16-CD81EGFP
Conditions: human, HepG2-A16-CD81EGFP cells; read-out: INHIBITION
How it was run: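 Uninfected HepG2-A16-CD81EGFP cells, 3 × 10^3 per well, 1536-well, plated on prespotted compound at 10 μM final, parasite-free screening media added to match infected plates; puromycin 10 μM positive, DMSO 0.5% negative; run in parallel with 48 h PbLuc assay at 37 °C, 5% CO2; viability by CellTiter-Glo luminescence, normalized to controls.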

Row | Compound | cytotoxicity at 10 µM [%]
1 | Cn1cc(N2C(=O)CC[C@@H]3[C@H]2CCN3Cc2ccncc2)cn1 | -8.85
2 | Cc1ccoc1C(=O)N1C[C@@H]2COC[C@]2(CNS(C)(=O)=O)C1 | -1.14
3 | COc1c(C2CCCN2C(=O)CCNc2ncccn2)c(C)nn1C (stereo unspecified) | -5.1
4 | COc1ccc(N2CCN(C[C@@H](C)CO)CC2=O)cc1 | 1.99
5 | Cc1cc(CN(C)C(=O)c2ccc(C(F)(F)F)nc2)no1 | 2.05
6 | Cc1ccccc1OC1CCN(C(=O)c2c[nH]c(=O)[nH]c2=O)CC1 | 5.25
7 | Cc1cc(N(C)CCN(C)C)n2nc(C)cc2n1 | 7.77
8 | Cc1ccc(C#N)c(N2CCC3(CCC(=O)N(CC(N)=O)C3)CC2)n1 | 0.845
9 | CN1CCC2(CC1)CN(C(=O)c1cnccn1)Cc1ccccc12 | -82.2
10 | COc1c(CNCC(O)c2ccccc2F)c(C(C)C)nn1C (stereo unspecified) | -8.91
11 | CN1CCNC(Cc2ccc(-c3ccccc3)cc2)C1=O (stereo unspecified) | -41.9
12 | Cc1nc(CN)cc(N2CCC(O)(c3ccc(Cl)cc3)CC2)n1 | -8.13
13 | C[S+]([O-])c1nncn1CC(=O)c1ccc(Cl)c(Cl)c1 (stereo unspecified) | -4.34
14 | COc1c(C)cnc(CNC(=O)CCOCC(C)C)c1C | -4.44
15 | Cc1cnn(CCNCc2csc(-c3ccc(F)cc3)n2)c1 | -8.54
16 | COCc1nc2cc(NCc3ccncc3)ccc2o1 | -3.3
17 | CCC(O)CN1CCN(C(=O)c2cccn2Cc2ccncc2)CC1 (stereo unspecified) | -13
18 | CC[C@H]1CN2CC[C@H]1C[C@@H]2CNC(=O)c1ccco1 | 3.46
19 | O=C(c1coc(COc2ccccc2F)n1)N1CCCO1 | 6.29
20 | CCOc1cc(C)nc(N2CCN(C(=O)c3ccnn3C)CC2)n1 | -4.37
21 | CCC1c2cccn2CCN1S(=O)(=O)N1CCOCC1 (stereo unspecified) | 7.25
22 | CN(C)C(=O)CN1CCC2(CC1)COc1ccccc1S(=O)(=O)N(C)C2 | -0.259
23 | CCN(CCO)Cc1cn(-c2cccc(F)c2)nc1-c1ccc(C)o1 | 8.32

Row | Compound | cytotoxicity at 10 µM [%]
24 | C[C@@H]1C[C@@H]2CCN(C(=O)c3ccncn3)C[C@H]2O1 | -1.55
25 | CCS(=O)(=O)NC1CCCN(c2cc(C)ccc2F)C1=O (stereo unspecified) | 3.07
26 | O=C1O[C@@H]2CN(Cc3ccccc3)C[C@@H]2N1CCCN1CCOCC1 | -1.18
27 | O=C(Cc1ccc2c(c1)CCO2)N1CCN(c2cnccn2)CC1 | -11.3
28 | COc1ncccc1NC(=O)N1CCCC1c1cc(C)no1 (stereo unspecified) | -9.66
29 | Cc1noc([C@]23COC[C@H]2CN(S(C)(=O)=O)C3)n1 | 10.4
30 | Cc1cc(NCCNS(=O)(=O)c2cccc(Cl)c2)nc(C)n1 | 2.9
31 | CN1CCN(c2ccc(NCc3ccc(OC(F)(F)F)cc3)cn2)CC1 | 14.9
32 | O=C1CCC2(CCN(Cc3ncccn3)CC2)CN1CCCO | -8.11
33 | CCn1cc(NC(=O)c2cc(C)nc(N3CCOCC3)n2)cn1 | 6
34 | O=C(Cc1ccsc1)N1CCC[C@@H]1Cn1c(=O)oc2ccccc21 | 4.53
35 | COCCc1noc(CN2CCCC2Cn2cccn2)n1 (stereo unspecified) | -0.206
36 | c1cncc(NCCNC2CCSCC2)c1 | -0.307
37 | N#CCCN(C(=O)CN1CCCC1c1ccsc1)c1ccccc1 (stereo unspecified) | -8.42
38 | Cc1nn(C)c(C)c1C1CCCN1C(=O)CCCn1cccn1 (stereo unspecified) | -0.685
39 | CC(=O)N1CCN(Cc2c(C)ccc3ccccc23)CC(O)C1 (stereo unspecified) | 11.8
40 | Cc1cc(C)cc(OCCC(=O)NC2CC(=O)N(C)C2)c1 (stereo unspecified) | -1.68
41 | Cc1ncsc1CNC(=O)N1CCN(Cc2ccccc2)CC1C (stereo unspecified) | -131
42 | Cn1nccc1-c1ncc2c(c1C(=O)O)CCN(Cc1ccncc1)C2 | 6.1
43 | Cc1occc1C(=O)N1CCN2C[C@H](Oc3cccnc3)C[C@H]2C1 | -4.15
44 | CC(C)N1CCC2(CC1)CC(NS(C)(=O)=O)c1ccccc1O2 (stereo unspecified) | 7.16
45 | CCOCCC(=O)N1C[C@@H]2CC[C@H]1CN(c1ncccn1)C2 | 2.53
46 | COc1cc(C)ccc1C(=O)N1CCC2(CCC(=O)N(C(C)C)C2)CC1 | 3.76

Row | Compound | cytotoxicity at 10 µM [%]
47 | Cc1cc(C)n(C2CN(C(=O)CN3C(=O)CSc4ccccc43)C2)n1 | -6.53
48 | COc1ccc2c(c1)OCC(CNC(=O)c1cnc(O)cn1)C2 (stereo unspecified) | -1.09
49 | CCOC(=O)[C@@H]1[C@@H](O)C(=O)N(C)C12CCN(C(=O)OC)CC2 | 1.97
50 | COc1cc(C(=O)N2Cc3cnc(C(C)(C)C)nc3C2)ccn1 | 2.03
51 | O=C(NCCCNc1ccc(C(F)(F)F)cn1)c1ccccc1 | -6.07
52 | Cc1cnc2c(S(=O)(=O)NCC3CCN(C4CC4)C3)cccc2c1 (stereo unspecified) | -6.36
53 | Cn1nccc1C(=O)N1CCOC(Cc2cccnc2)C1 (stereo unspecified) | -7.95
54 | Cn1cc(NC(=O)N2CCCC2c2cccnc2)ccc1=O (stereo unspecified) | -3.73
55 | Cc1ccc(N2C[C@H](C(=O)N3CCOCC3)[C@@H]3CCO[C@@H]3C2)nn1 | -66.8
56 | Cc1cc(NC(=O)NCc2nccn2C)ccc1OC(C)C | -2.74
57 | Cn1c(Cn2ccnc2)nnc1C1CCN(Cc2cccnc2N)CC1 | -8.37
58 | c1snnc1CN1C[C@H]2CCC[C@@H](CN3CCOCC3)[C@H]2C1 | -116
59 | CCc1cnc(N2CCCC(CCC(N)=O)C2)nc1 (stereo unspecified) | 2.25
60 | CCNC(=O)C1CCN(Cc2ccc(C(=O)Nc3cnns3)cc2)C1 (stereo unspecified) | 9.2
61 | CC(C)CCNC(=O)c1ccc(-c2ccco2)[nH]c1=O | -9.62
62 | Cn1ccc(CN2CCC(OCc3ccccc3)CC2)cc1=O | 0.259
63 | Cc1ccccc1[C@@H]1CN(CCOCCO)C[C@H]1C(=O)O | -4.54
64 | O=C([C@H]1COC[C@H]2CN(CC3CCC3)C[C@H]21)N1CCOCC1 | 17.3
65 | COCC(c1cccc(C(F)(F)F)c1)N(C)C(=O)c1ccncc1 (stereo unspecified) | -14.6
66 | COCCCC(=O)Nc1[nH]nc(-c2ccncc2)c1C | -0.158
67 | CCc1nc(CN(C)C2CCN(Cc3nnc(C4CCC4)o3)C2)no1 (stereo unspecified) | 0.239
68 | CC(C)(C)OC(=O)NC(C)(C(N)=O)c1cccc(Cl)c1 (stereo unspecified) | 18.3
69 | CCN(CC)C(CNCc1ccc(OC)c(F)c1)c1ccco1 (stereo unspecified) | 15.2

Row | Compound | cytotoxicity at 10 µM [%]
70 | Nc1nc2c(c(=O)[nH]1)CCN(C(=O)c1ccccc1N1CCCC1)C2 | 1.79
71 | Cc1ccccc1OCC(=O)N1CCOC2(CNCCOC2)C1 (stereo unspecified) | -2.96
72 | CN(Cc1nc2ccccc2o1)C1CCCN(c2cccnn2)C1 (stereo unspecified) | -9.43
73 | Cn1nc(C2CCN(C(=O)c3cnccn3)C2)cc1CCO (stereo unspecified) | 9.95
74 | CCCn1nc2c(cc1=O)CN(c1ncnc3ccsc13)CC2 | 49.5
75 | O=C(NCc1ccc(OCC2CC2)nc1)C1COc2ccccc2O1 (stereo unspecified) | 0.0616
76 | CC(C)OCCNC1(c2ccc(Cl)cc2)CCOCC1 | 5.5
77 | O=C(CNc1nc(C2CC2)ns1)N1CCc2sccc2C1 | 17.3
78 | CCCC(=O)N1CCCCC1c1nc(N(C)C)ncc1-c1cc(C)no1 (stereo unspecified) | 4.94
79 | COc1ccc(OC)c(-n2nnnc2SCC2CCCCO2)c1 (stereo unspecified) | 11.7
80 | COC(=O)N1CCC(Nc2ccc(Cl)c(C#N)n2)C1 (stereo unspecified) | -3.44
81 | CN(C)C(=O)C1CCCN(C(=O)c2ccccc2-n2cc(CN)cn2)C1 (stereo unspecified) | 11.6
82 | Cc1ccc(-c2ccnc(N3CCC4(CC3)CNC(=O)C4)n2)c(C)n1 | -5.3
83 | CCNc1cc2c(nn1)CCN(C(=O)c1ccnc(N(C)C)c1)C2 | -20.9
84 | CSc1cccc(CN(C)C(=O)Nc2nc(C)n(C)n2)c1 | 2.78
85 | CC(=O)c1ccc(NC(=O)NC(C)c2ccc3c(c2)CC(=O)N3)cc1 (stereo unspecified) | -8.03
86 | N[C@@H]1CC[C@@H](NC(=O)c2ccccc2OC(F)(F)C(F)F)C1 | -4.85
87 | O=C(NCc1ccco1)c1[nH]nc2c1CS(=O)(=O)CC2 | 14.8
88 | CSCC[C@H](NC(=O)CCn1ccc2c(Cl)cccc21)C(=O)O | 2.42
89 | CCOCC1CC2(CCN(C(=O)c3cscn3)CC2)CO1 (stereo unspecified) | 2.42
90 | CS(=O)(=O)N1CCC(NCC2(N3CCOCC3)CCCCC2)CC1 | -3.27
91 | CSCc1nc(CCNC(=O)c2cnn(C(C)C)c2)cs1 | -7.91
92 | CS(=O)(=O)N1C[C@H]2CCC[C@@]2(COCC2CCOCC2)C1 | -0.173

Row | Compound | cytotoxicity at 10 µM [%]
93 | COc1ccc(C(C)=O)cc1CN1CCn2cccc2C1C (stereo unspecified) | -6.62
94 | CN(C)S(=O)(=O)N1CCCC1c1cccc(-n2ccnc2)n1 (stereo unspecified) | -3.75
95 | Cn1c(Cl)cnc1CN1CCCC1c1ccc2c(c1)OCCO2 (stereo unspecified) | -1.29
96 | CCN(C(=O)c1cnc(-c2ccc3c(c2)OCO3)s1)C1CC1 | -0.839
97 | Cc1nccn1C1CCCN(C(=O)c2ccc(-n3cccn3)nc2)C1 (stereo unspecified) | -9.18
98 | c1cncc(CN2CCC(c3ccnc4nccn34)C2)c1 (stereo unspecified) | 5.78
99 | CC1(C)CN(CC(F)(F)F)CCN1CC(=O)NC1CC1 | 12.5
100 | N#Cc1ccccc1CN1CCCCC1Cn1cncn1 (stereo unspecified) | -4.13
101 | Cc1cc(C)n(CC2CCCN2C(=O)CCCc2ccccn2)n1 (stereo unspecified) | -0.395
102 | C[C@@H]1CN(S(=O)(=O)N2CCCC2)CC[C@@]1(O)C1CCOCC1 | 4.49
103 | CN1CCC(C(=O)NCc2nncn2-c2ccccc2)CC1=O (stereo unspecified) | -4.32
104 | CC(=O)NCC1CCC2(CCN(c3ncc(C)cn3)CC2)O1 (stereo unspecified) | -3.09
105 | CCOc1ccccc1-c1cc(N)[nH]n1 | 5.75
106 | CS(=O)(=O)NC1CCN(C(=O)NCCc2ccccn2)CC1 | -14.4
107 | CCn1nc(C)c(CN(CCOC)Cc2ccccn2)c1C | 9.77
108 | CNS(=O)(=O)c1cccc(C(C)NCc2ccc(C)o2)c1 (stereo unspecified) | -3.69
109 | COc1ccc(-c2noc(C3CC(C(C)C)=NO3)n2)cc1 (stereo unspecified) | -6.64
110 | CCC(C)(CO)NC(=O)Nc1cc2c(cc1SC)OCCO2 (stereo unspecified) | -10.5
111 | COC(=O)CN(C(=O)c1cc(C)c(F)cc1F)c1cccc(C)n1 | 6.9
